Measurements taken from ChEMBL document CHEMBL4043283, “Discovery and Preclinical Development of IIIM-290, an Orally Active Potent Cyclin-Dependent Kinase Inhibitor” (J Med Chem, 2018).
In brackets after ≈: the same amount, converted by molar mass. Activity calls are given as the source filed them. The calls are words filed in the database; no cut-off is given here.

Tests used:
A-431 = test: Growth inhibition of human A431 cells after 48 hrs by MTT assay; type: functional; settings: A-431, 48 h
How it was run: (§1)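 Cancer cell lines sourced from the National Cancer Institute (USA). Cells kept in appropriate growth medium at 37 °C, 95% humidity, 5% CO2. Antiproliferation read by tetrazolium (MTT) assay. GI50 values were determined only for compounds selected after an initial single-concentration screen.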

PBL = test: Genotoxicity in human PBL at 0.125 to 2 ug/ml in presence of cytokinesis blocking agent cytochalasin B and absence of liver S9 fraction by micronucleus test; type: toxicity, cell-based
Mus musculus = test: Toxicity in CD1 nude mouse xenografted with human HCT116 cells assessed as change in body weight at 25 to 50 mg/kg, po qd administered on day 10 to 25 post tumor inoculation; type: organism-based; settings: in vivo
Liver [1] = test: Drug uptake in Sprague-Dawley rat liver at 30 mg/kg, po after 8 hrs; type: ADME, organism-based; settings: in vivo
[2] = biological target: CDK9/cyclin T1 (Homo sapiens) (UniProt O60563+P50750); test: Inhibition of CDK9/cyclin T1 (unknown origin) at 0.5 uM using YSPTSPSYSPTSPSYSPTSPKKK as substrate after 30 mins in presence of [33P]-gamma-ATP by filter binding assay relative to control; type: protein-complex assay
[3] = AUC (0 to t) in BALB/c mouse at 1 mg/kg, iv by LC-MS/MS analysis; type: ADME, organism-based; settings: in vivo
[4] = Intrinsic clearance in mouse hepatocytes assessed per million cells at 3 uM after 180 mins by LC-MS/MS analysis; type: ADME, cell-based, Hepatocyte; settings: read-out: CLH
[5] = Protein binding in rat plasma at 3 uM after 5 hrs by equilibrium dialysis method; type: ADME, cell-free; settings: read-out: PPB (converted)
[6] = Pancreas to plasma partition coefficient, Kp of the compound in BALB/c mouse at 30 mg/kg, po measured at 0.5 hrs; type: ADME, organism-based; settings: pancreas and plasma
Kidney = test: Drug uptake in Sprague-Dawley rat kidney at 30 mg/kg, po after 8 hrs; type: ADME, organism-based; settings: in vivo
[7] = Half life in human liver S9 fraction preincubated for 5 mins followed by NADPH addition measured after 30 mins by LC-MS/MS analysis; type: ADME, tissue-based
NCI-H226 = test: Growth inhibition of human NCI-H226 cells after 48 hrs by MTT assay; type: functional; settings: NCI-H226, 48 h; how it was run: as §1
PC-3 = test: Growth inhibition of human PC3 cells after 48 hrs by MTT assay; type: functional; settings: PC-3, 48 h; how it was run: as §1
Ehrlich = test: Antitumor activity against Swiss mouse EAC allografted in Swiss albino mouse assessed as tumor growth inhibition at 100 mg/kg, po administered for 9 day measured on day 13 relative to control; type: functional; settings: read-out: TGI
[8] = Half life in dog liver S9 fraction preincubated for 5 mins followed by NADPH addition measured after 30 mins by LC-MS/MS analysis; type: ADME, tissue-based, Canis lupus familiaris
[9] = Elimination half life in BALB/c mouse at 1 mg/kg, iv by LC-MS/MS analysis; type: ADME, organism-based; settings: in vivo, read-out: beta t1/2 (converted)
[10] = Tmax in BALB/c mouse at 10 mg/kg, po by LC-MS/MS analysis; type: ADME, organism-based; settings: in vivo
CYP3A4 = CYP3A4 (Homo sapiens, UniProt P08684); test: Inhibition of human CYP3A4 at 2 uM using fluorogenic substrate after 5 mins by fluorometric method relative to control; type: ADME; settings: probe fluorogenic substrate
Chain of CYP3A4 (P08684 whole entry): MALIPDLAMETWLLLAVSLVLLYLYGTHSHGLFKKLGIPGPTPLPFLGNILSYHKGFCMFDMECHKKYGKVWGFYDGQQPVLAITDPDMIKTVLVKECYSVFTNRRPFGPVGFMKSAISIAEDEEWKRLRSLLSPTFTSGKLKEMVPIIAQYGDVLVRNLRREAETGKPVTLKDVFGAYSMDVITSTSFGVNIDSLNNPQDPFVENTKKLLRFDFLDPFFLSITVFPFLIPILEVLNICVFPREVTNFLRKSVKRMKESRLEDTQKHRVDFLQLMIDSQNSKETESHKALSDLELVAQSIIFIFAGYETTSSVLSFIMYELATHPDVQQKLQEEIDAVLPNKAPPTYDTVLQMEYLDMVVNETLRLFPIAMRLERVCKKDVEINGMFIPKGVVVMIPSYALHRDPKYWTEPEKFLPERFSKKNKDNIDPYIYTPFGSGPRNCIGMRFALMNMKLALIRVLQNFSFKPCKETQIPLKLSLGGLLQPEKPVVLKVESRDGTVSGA

Liver [11] = test: Intrinsic clearance in dog liver S9 fraction assessed per mg of protein preincubated for 5 mins followed by NADPH addition measured after 30 mins by LC-MS/MS analysis; type: ADME, tissue-based, Canis lupus familiaris; settings: s9, 0.5 h
How it was run: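 Intrinsic clearance obtained from substrate disappearance over time, reported per mg protein (microsomes, S9) or per 10^6 cells (hepatocytes).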

[12] = Half life in monkey hepatocytes at 3 uM after 180 mins by LC-MS/MS analysis; type: ADME, cell-based, Macaca mulatta, Hepatocyte; settings: rhesus monkey
Salmonella typhimurium = test: Mutagenicity in Salmonella typhimurium TA98 at 50 ug/plate in absence of liver S9 fraction by Ames test; type: toxicity; settings: salmonella enterica subsp. enterica serovar typhimurium
[13] = Volume of distribution in BALB/c mouse at 1 mg/kg, iv by LC-MS/MS analysis; type: ADME, organism-based; settings: in vivo
[14] = Cmax in BALB/c mouse at 3 mg/kg, po by LC-MS/MS analysis; type: ADME, organism-based; set-up: dose 3 mg/kg, route oral; settings: in vivo
HL-60 = test: Growth inhibition of human HL60 cells at 10 uM after 48 hrs by MTT assay relative to control; type: functional; settings: HL-60, 48 h, read-out: GI
How it was run: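 Single-concentration primary screen at 10 μM by MTT assay. Cells were NCI-sourced cancer lines grown in appropriate medium at 37 °C, 95% humidity, 5% CO2. Growth inhibition is expressed relative to control.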

[15] = Clearance in BALB/c mouse at 1 mg/kg, iv by LC-MS/MS analysis; type: ADME, organism-based; settings: in vivo
Cytochrome P450 2C19 = Cytochrome P450 2C19 (Homo sapiens, UniProt P33261); test: Inhibition of human CYP2C19 using fluorogenic substrate preincubated with co-factor for 10 mins followed by enzyme-substrate addition by fluorometric method; type: ADME
Chain of Cytochrome P450 2C19 (P33261 whole entry): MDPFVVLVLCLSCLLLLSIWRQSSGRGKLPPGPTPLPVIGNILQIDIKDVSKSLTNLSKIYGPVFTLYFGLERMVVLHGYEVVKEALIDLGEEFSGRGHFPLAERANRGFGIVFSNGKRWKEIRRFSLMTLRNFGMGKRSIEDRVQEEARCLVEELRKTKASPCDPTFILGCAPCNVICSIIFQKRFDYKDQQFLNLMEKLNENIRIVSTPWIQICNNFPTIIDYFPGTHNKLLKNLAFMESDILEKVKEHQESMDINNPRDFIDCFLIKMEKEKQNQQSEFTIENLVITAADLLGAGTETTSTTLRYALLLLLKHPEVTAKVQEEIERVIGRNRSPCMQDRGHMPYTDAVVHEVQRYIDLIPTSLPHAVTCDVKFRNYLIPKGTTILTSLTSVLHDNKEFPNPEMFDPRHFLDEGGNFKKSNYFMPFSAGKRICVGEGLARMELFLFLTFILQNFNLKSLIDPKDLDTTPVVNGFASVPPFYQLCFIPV
How it was run: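 Cofactor plus test item or vehicle, in triplicate, preincubated 10 min at 37 °C; prewarmed enzyme–substrate mix added and incubated at 37 °C with shaking. Quench: acetonitrile (CYP2C19, CYP3A4) or 0.25 M Tris in 60% methanol (CYP2C9, CYP2D6). Metabolite fluorescence read; % inhibition computed against enzyme controls and enzyme-free blanks.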

MIA PaCa-2 [16] = test: Cell cycle arrest in human MIAPaCa2 cells assessed as accumulation at G1 phase at 1.5 uM after 24 hrs by propidium iodide staining-based flow cytometric method (reference value: 36%); type: functional
BT-549 = test: Growth inhibition of human BT549 cells after 48 hrs by MTT assay; type: functional; settings: BT-549, 48 h; how it was run: as §1
[17] = biological target: Cyclin-dependent kinase 5/CDK5 activator 1 (Homo sapiens, UniProt Q00535); test: Inhibition of CDK5/cyclin p35 (unknown origin) after 30 mins in presence of [33P]-gamma-ATP by filter binding assay; type: protein-complex assay
Chain of Cyclin-dependent kinase 5/CDK5 activator 1 (Q00535 whole entry): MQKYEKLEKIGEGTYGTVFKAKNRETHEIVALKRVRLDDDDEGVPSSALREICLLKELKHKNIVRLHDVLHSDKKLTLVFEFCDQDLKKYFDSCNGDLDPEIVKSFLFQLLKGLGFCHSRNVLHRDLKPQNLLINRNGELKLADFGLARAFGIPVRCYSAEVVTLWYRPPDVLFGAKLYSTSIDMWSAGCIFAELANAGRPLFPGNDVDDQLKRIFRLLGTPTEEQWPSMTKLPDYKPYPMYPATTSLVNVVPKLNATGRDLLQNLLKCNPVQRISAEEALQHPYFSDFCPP
Chain of Cyclin-dependent kinase 5/CDK5 activator 1 (Q15078 whole entry, further chain): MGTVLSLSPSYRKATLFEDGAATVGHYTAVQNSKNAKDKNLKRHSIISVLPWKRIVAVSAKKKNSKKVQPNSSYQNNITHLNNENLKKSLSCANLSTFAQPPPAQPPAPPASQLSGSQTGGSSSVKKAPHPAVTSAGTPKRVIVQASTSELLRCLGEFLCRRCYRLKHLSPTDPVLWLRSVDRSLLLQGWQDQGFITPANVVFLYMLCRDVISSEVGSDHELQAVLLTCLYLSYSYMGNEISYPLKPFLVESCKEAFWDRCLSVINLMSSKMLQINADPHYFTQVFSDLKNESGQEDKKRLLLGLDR

[18] = Half life in BALB/c mouse at 10 mg/kg, po by LC-MS/MS analysis; type: ADME, organism-based; settings: in vivo
MIA PaCa-2 [19] = test: Induction of apoptosis in human MIAPaCa2 cells at 1.5 uM after 24 hrs by propidium iodide staining-based flow cytometric method relative to control; type: functional
[20] = Intrinsic clearance in human liver microsomes assessed per mg of protein at 100 uM after 30 mins by LC-MS/MS analysis; type: ADME, microsome; settings: read-out: CLH
[21] = Thermodynamic equilibrium solubility of compound in SIF at pH 6.8 after 5 hrs by shake flask method; type: physicochemical; settings: read-out: Therm_solubility
MIA PaCa-2 [22] = test: Induction of apoptosis in human MIAPaCa2 cells assessed as caspase-3 cleavage by Western blot method; type: functional, cell-based
How it was run: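 Lysate protein quantified against a BSA standard; 70 μg resolved by SDS-PAGE, transferred to PVDF overnight at 4 °C, 30 V; blocked 1 h in 5% nonfat milk/TBST; primary antibodies 2–4 h, HRP anti-mouse secondary 1 h; ECL detection on X-ray film.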

MIA PaCa-2 [23] = test: Disruption of mitochondrial membrane potential in human MIAPaCa2 cells by Rh123 dye-based assay; type: functional, cell-based

Compound: CN1CC[C@H](c2c(O)cc(O)c3c(=O)cc(/C=C/c4c(Cl)cccc4Cl)oc23)[C@H](O)C1
- GI50 (A-431): 8 µM
- Activity (PBL): Non-Toxic
- Activity (Mus musculus): Non-Toxic
- Drug uptake (Liver [1]): Active
- inhibition [2]: 94%
- AUC(0-t) [3]: 0.525 µM·h
- hepatocyte CLint at 3 µM [4]: 14.9 µL/min/1e6 cells
- fraction unbound at 5 h, 3 µM [5]: 0.046
- Kp at 0.5 h [6]: 14.2
- Drug uptake (Kidney): Active
- half-life [7]: 1.2 h
- GI50 (NCI-H226): 4 µM
- GI50 (PC-3): 3 to 6 µM
- inhibition in vivo at 100 mg/kg (Ehrlich): 39%
- half-life [8]: 1.95 h
- half-life [9]: 5.46 h
- Tmax [10]: 0.25 to 1.71 h
- inhibition at 5 min, 2 µM (CYP3A4): 30%
- CLint (Liver [11]): 12 µL/min/mg
- half-life at 3 µM [12]: 5.43 h
- Activity (Salmonella typhimurium): Non-Toxic
- Vd [13]: 26.2 L/kg
- Cmax [14]: 216 nM
- inhibition of growth at 10 µM (HL-60): 90%
- clearance [15]: 55.4 mL/min/kg
- IC50 (Cytochrome P450 2C19): > 20 µM
- Activity (MIA PaCa-2 [16]): 48%
- GI50 (BT-549): 5 µM
- IC50 [17]: 0.0157 µM
- half-life [18]: 3.61 h
- Activity (MIA PaCa-2 [19]): 1.9%
- microsomal CLint at 100 µM [20]: < 8.6 µL/min/mg
- solubility thermodynamic at 5 h [21]: 2.18 µg/mL (≈ 4.72 µM)
- Activity (MIA PaCa-2 [22]): Dose-dependent effect
- Activity (MIA PaCa-2 [23]): Active
